Usually IC50 stands for the concentration that gives 50% inhibition. A lower IC50 goes with greater potency.

Common to all, as to assay type: functional, cell-based
For one test, the system named is SGC-7901. Kind of test: Antiproliferative activity against human SGC7901 cells after 48 hrs by MTT assay. Particulars: SGC-7901, 48 h. The gist of the method: (§1)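 Exponentially growing cells seeded in 96-well plates, left 24 h, then exposed to compounds at given concentrations for 48 h. MTT at 2.5 mg ml^-1 added for 4 h; formazan dissolved in 10% SDS in 0.1 N HCl, absorbance at 570 nm. Viability compared with blank; IC50 (50% inhibition of viability) calculated by Bliss method.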
A general note: Formazan colour is commonly taken as a measure of viable cells.

The next test concerns A549. Kind of test: Antiproliferative activity against human A549 cells after 48 hrs by MTT assay. Conditions: A549, 48 h. The gist of the method: as §1
The next test concerns K562. Kind of test: Antiproliferative activity against human K562 cells after 48 hrs by MTT assay. Conditions: K562, 48 h. In a few lines: as §1
A further test relates to HCT-116. Kind of test: Antiproliferative activity against human HCT116 cells after 48 hrs by MTT assay. Conditions: HCT-116, 48 h. In a few lines:
as §1

Another test has as its system SMMC-7721. The experiment in a line: Antiproliferative activity against human SMMC7721 cells after 48 hrs by MTT assay. Particulars: SMMC-7721, 48 h. The gist of the method: as §1

Structures are written as SMILES.

In the test with SGC-7901, `CC(=O)O[C@H]1C(=O)[C@@]2(C)[C@H]([C@H](OC(=O)c3ccccc3)[C@]3(O)C[C@H](OC(=O)[C@H](O)[C@@H](NC(=O)c4ccccc4)c4ccccc4)C(C)=C1C3(C)C)[C@]1(OC(C)=O)CO[C@@H]1C[C@@H]2O` [PACLITAXEL] came in with an IC50 of 3.34 µM.

Regarding `COc1cc2c(cc1OC(C)C)CCn1cc(-c3ccc(Br)cc3)c(-c3cc(OC)c(OC)c(OC)c3)c1-2`, the IC50 in the test with A549 was greater than 86.4 µM; in the test on K562 it was greater than 86.4 µM; in the test with SGC-7901, 15.4 µM; in the test on HCT-116, greater than 86.4 µM; with SMMC-7721 it was greater than 86.4 µM.

With `COc1ccc(-c2cn3c(c2-c2cc(OC)c(OC)c(OC)c2)-c2cc(OC)c(OC)cc2CC3)cc1O`, the IC50 in the test with A549 is greater than 96.4 µM; in the test on K562, 22 µM; in the test on SGC-7901, greater than 96.4 µM; in the test with HCT-116, 3.2 µM; with SMMC-7721, greater than 96.4 µM.

For `COc1ccc(-c2c(-c3cc(F)ccc3OC(C)C)cn3c2-c2cc(OC)c(OC)cc2CC3)cc1`, the half-inhibitory concentration (IC50) in the test with A549, with K562, in the test on SGC-7901, in the test with HCT-116 and with SMMC-7721 was greater than 103 µM each time.

With `COc1ccc(-c2c(-c3ccc(O)cc3)cn3c2-c2cc(OC)c(OC)cc2CC3)cc1`, the IC50 with A549 is greater than 117 µM; in the test with K562 it was 3.1 µM; in the test with SGC-7901 it was greater than 117 µM; in the test with HCT-116, 34.5 µM; in the test with SMMC-7721, greater than 117 µM.

In the case of `COc1cc(-c2c(-c3cc(F)ccc3OC)cn3c2-c2cc(OC)c(OC(C)C)cc2CC3)ccc1OC(C)C`, the IC50 in the test on A549, in the test on K562, in the test with SGC-7901, in the test on HCT-116 and in the test with SMMC-7721 was greater than 91.6 µM in each case.

With `COc1cc(OS(C)(=O)=O)c(-c2cn3c(c2-c2ccc(OC(C)C)c(OC)c2)-c2cc(OC)c(OC(C)C)cc2CC3)cc1OC`, the IC50 in the test on A549, in the test with K562, in the test on SGC-7901, in the test with HCT-116 and with SMMC-7721 was greater than 76.7 µM in each case.

With `COc1cc2c(cc1OC)-c1c(-c3cc(OC)c(OC)c(OC)c3)c(-c3ccc(Br)cc3)cn1CC2`, the IC50 in the test with A549 is greater than 90.8 µM; in the test with K562, 8.8 µM; in the test on SGC-7901, 1.2 µM; in the test with HCT-116 it was greater than 90.8 µM; with SMMC-7721 it was 17.5 µM.

Turning to `COc1cc2c(cc1OC(C)C)CCn1cc(-c3ccc(Cl)cc3)c(-c3cc(OC)c(OC)c(OC)c3)c1-2`, the half-maximal inhibitory concentration (IC50) with A549, in the test on K562, in the test with SGC-7901, in the test on HCT-116 and in the test on SMMC-7721 was greater than 93.6 µM each time.

On to `COc1ccc(-c2cn3c(c2-c2cc(OC)c(OC)c(OC)c2)-c2cc(OC)c(OC(C)C)cc2CC3)cc1O`, for which the 50% inhibitory concentration (IC50) was greater than 91.5 µM in the test on A549; 19.6 µM in the test with K562; greater than 91.5 µM with SGC-7901; greater than 91.5 µM in the test with HCT-116; greater than 91.5 µM in the test on SMMC-7721.

For `COc1ccc(-c2c(-c3ccc(OC)c(O)c3)cn3c2-c2cc(OC)c(OC)cc2CC3)cc1`, the IC50 in the test with A549, in the test on K562, in the test with SGC-7901, in the test on HCT-116 and with SMMC-7721 was greater than 109 µM throughout.

With `COc1cc2c(cc1OC)-c1c(-c3cc(OC)c(OC)c(OC)c3)c(-c3ccc(O)cc3)cn1CC2`, the IC50 in the test on A549 was found to be 23.3 µM; with K562, 5.3 µM; with SGC-7901, 22.7 µM; in the test with HCT-116 it was 13.8 µM; in the test on SMMC-7721, 15 µM.

As for `COc1cc2c(cc1OC)-c1c(-c3cc(OC)c(OC)c(OC)c3)c(-c3ccc(Cl)cc3)cn1CC2`, the IC50 with A549, with K562, in the test on SGC-7901, in the test with HCT-116 and in the test on SMMC-7721 was greater than 98.8 µM in each case.

Consider `COc1cc2c(cc1OC)-c1c(-c3cc(OC)c(OC)c(OC)c3)c(-c3ccc(O)c(O)c3)cn1CC2`, for which the IC50 is 99.4 µM with A549; 14.1 µM with K562; greater than 99.4 µM with SGC-7901; 5.8 µM in the test with HCT-116; 43.9 µM in the test with SMMC-7721.

As for `COc1cc(-c2c(-c3cc(OC)c(OC(C)C)cc3OS(C)(=O)=O)cn3c2-c2cc(OC)c(OC(C)C)cc2CC3)ccc1OC(C)C`, the IC50 was greater than 73.5 µM in the test on A549; 59.8 µM in the test on K562; greater than 73.5 µM in the test with SGC-7901; 21 µM with HCT-116; greater than 73.5 µM in the test with SMMC-7721.

For the compound `COc1ccc(-c2cn3c(c2-c2cc(OC)c(OC)c(OC)c2)-c2cc(OC)c(OC(C)C)cc2CC3)cc1OC(C)C`, the IC50 was greater than 85.1 µM in the test with A549; 83.3 µM in the test on K562; greater than 85.1 µM in the test on SGC-7901; greater than 85.1 µM in the test on HCT-116; greater than 85.1 µM in the test with SMMC-7721.

Regarding `COc1cc2c(cc1OC(C)C)CCn1cc(-c3ccc(O)c(O)c3)c(-c3cc(OC)c(OC)c(OC)c3)c1-2`, the IC50 in the test with A549 is greater than 94.1 µM; with K562 it was 4 µM; in the test on SGC-7901 it was greater than 94.1 µM; with HCT-116, 1.4 µM; in the test on SMMC-7721, greater than 94.1 µM.

For `COc1ccc(-c2c(-c3cc(OC)c(OC)cc3OS(C)(=O)=O)cn3c2-c2cc(OC)c(OC)cc2CC3)cc1OC`, the half-maximal inhibitory concentration (IC50) with A549, in the test with K562, in the test with SGC-7901, in the test with HCT-116 and in the test with SMMC-7721 was greater than 83.9 µM in each case.

Consider `COc1ccc(-c2c(-c3cc(F)ccc3OC)cn3c2-c2cc(OC)c(OC)cc2CC3)cc1`, for which the IC50 with A549, in the test on K562, with SGC-7901, in the test with HCT-116 and in the test on SMMC-7721 was greater than 109 µM in each case.

As for `COc1cc2c(cc1OC)-c1c(-c3cc(OC)c(OC)c(OC)c3)c(-c3ccc(OC)c(OC(C)C)c3)cn1CC2`, the IC50 in the test on A549, with K562, in the test on SGC-7901, in the test with HCT-116 and with SMMC-7721 was greater than 89.3 µM each time.

`COc1cc2c(cc1OC)-c1c(-c3cc(OC)c(OC)c(OC)c3)c(-c3cc(F)ccc3OC)cn1CC2`: the IC50 in the test on A549 was greater than 96.2 µM; in the test on K562, 37.1 µM; in the test with SGC-7901, greater than 96.2 µM; in the test with HCT-116, greater than 96.2 µM; in the test with SMMC-7721, greater than 96.2 µM.

`COc1cc2c(cc1OC(C)C)CCn1cc(-c3ccc(O)cc3)c(-c3cc(OC)c(OC)c(OC)c3)c1-2`: the IC50 in the test on A549 was greater than 96.8 µM; with K562 it was greater than 96.8 µM; with SGC-7901, greater than 96.8 µM; in the test with HCT-116 it was greater than 96.8 µM; with SMMC-7721 it was 46.7 µM.

Consider `COc1cc(-c2c(-c3ccc(O)c(O)c3)cn3c2-c2cc(OC)c(OC(C)C)cc2CC3)ccc1OC(C)C`, for which the IC50 is 6.7 µM in the test on A549; 2.7 µM in the test on K562; 11.4 µM in the test on SGC-7901; 0.7 µM with HCT-116; 10.9 µM with SMMC-7721.

In the case of `COc1ccc(-c2c(-c3ccc(O)c(O)c3)cn3c2-c2cc(OC)c(OC)cc2CC3)cc1OC`, the IC50 in the test on A549, in the test on K562, with SGC-7901, in the test on HCT-116 and in the test on SMMC-7721 was greater than 106 µM each time.
